ChEMBL document CHEMBL1137224, “Design, synthesis, and evaluation of 3,4-dihydro-2H-[1,4]diazepino[6,7,1-hi]indol-1-ones as inhibitors of poly(ADP-ribose) polymerase” (J Med Chem, 2004)

Columns and labels:
[1] = biological target: Poly [ADP-ribose] polymerase 1 (Homo sapiens, UniProt P09874)
A549 [2] = experiment: Ratio of cytotoxicity of topotecan to cytotoxicity of compound at 0.4 uM in combination with topotecan; type: functional, Homo sapiens
A549 [3] = experiment: In vitro cytotoxicity of compound at 0.4 uM in combination with topotecan against human lung carcinoma A549 cells; type: functional, cell-based
Summary of the method: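 A549 cells seeded 16–24 h ahead, then exposed to topotecan plus 0.4 μM PARP-1 inhibitor for 3 or 5 days. Cell number read by MTT (540 nm) or SRB (515 nm). Cytotoxicity expressed as % OD relative to mock-treated culture; topotecan IC50 reported in presence of inhibitor.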

A549 [4] = experiment: In vitro cytotoxicity against human lung carcinoma A549 cells; type: functional, cell-based
Summary of the method: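 A549 cells seeded 16–24 h before treatment, then exposed to compound alone for 3 or 5 days. Relative cell number read by MTT (0.2 μg/μL, 4 h, DMSO-solubilized, 540 nm) or SRB (10% TCA fix 1 h at 4 °C, 0.4% SRB 30 min, Tris-solubilized, 515 nm). Cytotoxicity taken as % OD of treated versus mock-treated culture; IC50 reported.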

Sequence of Poly [ADP-ribose] polymerase 1 (P09874 whole entry): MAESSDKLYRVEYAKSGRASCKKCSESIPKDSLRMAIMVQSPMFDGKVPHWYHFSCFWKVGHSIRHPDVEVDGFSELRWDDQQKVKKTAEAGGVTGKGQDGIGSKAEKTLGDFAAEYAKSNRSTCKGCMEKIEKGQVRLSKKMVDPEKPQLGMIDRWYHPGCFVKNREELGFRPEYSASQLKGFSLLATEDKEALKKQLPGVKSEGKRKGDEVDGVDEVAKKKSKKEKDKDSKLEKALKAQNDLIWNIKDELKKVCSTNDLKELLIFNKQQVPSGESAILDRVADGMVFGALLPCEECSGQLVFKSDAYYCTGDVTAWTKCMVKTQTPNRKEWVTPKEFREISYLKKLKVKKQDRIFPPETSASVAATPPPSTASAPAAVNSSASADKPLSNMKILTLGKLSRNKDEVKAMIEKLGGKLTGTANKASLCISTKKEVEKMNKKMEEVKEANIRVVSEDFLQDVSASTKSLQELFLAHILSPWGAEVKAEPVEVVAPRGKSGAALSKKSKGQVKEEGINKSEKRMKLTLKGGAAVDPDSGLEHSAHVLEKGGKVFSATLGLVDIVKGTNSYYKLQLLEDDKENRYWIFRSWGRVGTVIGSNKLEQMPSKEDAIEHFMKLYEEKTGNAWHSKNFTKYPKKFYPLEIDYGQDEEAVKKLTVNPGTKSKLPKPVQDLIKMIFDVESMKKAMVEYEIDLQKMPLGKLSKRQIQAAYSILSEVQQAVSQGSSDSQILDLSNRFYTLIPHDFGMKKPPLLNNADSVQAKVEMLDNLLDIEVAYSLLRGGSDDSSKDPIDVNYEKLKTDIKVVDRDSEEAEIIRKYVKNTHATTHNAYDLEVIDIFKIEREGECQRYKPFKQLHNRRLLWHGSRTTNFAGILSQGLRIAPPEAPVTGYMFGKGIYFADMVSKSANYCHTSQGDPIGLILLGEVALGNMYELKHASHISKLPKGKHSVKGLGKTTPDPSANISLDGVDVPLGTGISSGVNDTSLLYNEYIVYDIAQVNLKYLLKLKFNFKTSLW

Structure (SMILES): Cc1nc2c(O)cccc2c(=O)[nH]1
- Ki [1]: 52 nM

Structure (SMILES): Cc1cccc2c1CCNC2=O
- Ki [1]: 70 nM

Structure (SMILES): N=C(NO)C1c2cccc3c2N(CCNC3=O)C1c1ccc(F)cc1 (stereo not given)
- Ki [1]: 87 nM

Structure (SMILES): Cc1c(-c2ccc(F)cc2)n2c3c(cccc13)C(=O)NCC2
- PF50 (A549 [2]): 1.1
- IC50 (A549 [3]): 21.8 nM
- IC50 (A549 [4]): 6000 nM

Structure (SMILES): O=Cc1cn2c3c(cccc13)C(=O)NCC2
- Ki [1]: 176 nM

Structure (SMILES): CN(C)Cc1cccc(-c2cc3cccc4c3n2CCNC4=O)c1
- PF50 (A549 [2]): 1.6
- IC50 (A549 [3]): 15 nM
- IC50 (A549 [4]): 11000 nM

Structure (SMILES): O=C1NCCn2c(-c3ccc(Cn4cccc4)cc3)cc3cccc1c32
- Ki [1]: 6.8 nM

Structure (SMILES): O=C1NCCn2cc(/C=N/O)c3cccc1c32
- PF50 (A549 [2]): 1.3
- IC50 (A549 [3]): 18.5 nM
- IC50 (A549 [4]): 8000 nM

Structure (SMILES): NN/N=C/c1c(-c2ccc(F)cc2)n2c3c(cccc13)C(=O)NCC2
- Ki [1]: 57 nM

Structure (SMILES): CN(C)Cc1ccc(-c2cc3cccc4c3n2CCNC4=O)cc1
- Ki [1]: 6.4 nM
- PF50 (A549 [2]): 1.9
- IC50 (A549 [3]): 12.6 nM
- IC50 (A549 [4]): 7000 nM

Structure (SMILES): O=C1NCCn2c(-c3ccc(F)cc3)cc3cccc1c32
- PF50 (A549 [2]): 1.8
- IC50 (A549 [3]): 13.3 nM
- IC50 (A549 [4]): 8000 nM

Structure (SMILES): CNCc1cccc(-c2cc3cccc4c3n2CCNC4=O)c1
- Ki [1]: 6.9 nM

Structure (SMILES): O=C1NCCn2c(-c3ccc(F)cc3)c(/C=N/O)c3cccc1c32
- PF50 (A549 [2]): 1.2
- IC50 (A549 [3]): 20 nM
- IC50 (A549 [4]): < 800 nM

Structure (SMILES): O=C1NCCn2c(-c3ccc(Cl)cc3)cc3cccc1c32
- PF50 (A549 [2]): 1.8
- IC50 (A549 [3]): 13.3 nM
- IC50 (A549 [4]): 3000 nM

Structure (SMILES): O=C1NCCn2c(-c3cccc(Cn4cccc4)c3)cc3cccc1c32
- Ki [1]: 12.5 nM
